Test results from ChEMBL document CHEMBL1152649, “Synthesis, cytotoxicity and human telomerase inhibition activities of a series of 1,2-heteroannelated anthraquinones and anthra[1,2-d]imidazole-6,11-dione homologues” (2009).

Tests used:
Type in all cases: functional
OVCAR-5 = assay: Growth inhibition of human OVCAR5 cells
Outline: (§1)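 NCI 60 cancer cell line screen run per the Developmental Therapeutics Program protocol. Dose–response curves were plotted against log10 drug concentration for each cell line within its subpanel, and mean graph midpoint values were calculated.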

SF-295 = assay: Growth inhibition of human SF295 cells
Outline: (§2)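 Assayed in the NCI 60 human cancer cell line panel under the Developmental Therapeutics Program protocol. For each line, dose–response curves were plotted against log10 drug concentration. In the one-dose screen at 10^-5 M, growth was given as percent of untreated control cells, and mean graph midpoint values were averaged.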

SK-OV-3 = assay: Growth inhibition of human SKOV3 cells; outline: as §2
HCC 2998 = assay: Growth inhibition of human HCC2998 cells; outline: as §1
MOLT-4 = assay: Growth inhibition of human MOLT4 cells; outline: as §1
HL-60(TB) = assay: Growth inhibition of human HL-60(TB) cells
Outline: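 NCI 60-cell-line panel run under the Developmental Therapeutics Program protocol. Dose-response curves are plotted against log10 drug concentration for each cell line within its subpanel, and GI50 is read from these curves.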

UACC-257 = assay: Growth inhibition of human UACC257 cells; outline: as §2
RXF 393 = assay: Growth inhibition of human RXF393 cells; outline: as §2
SF-539 = assay: Growth inhibition of human SF539 cells; outline: as §2
TK-10 = assay: Growth inhibition of human TK10 cells; outline: as §2
M14 = assay: Growth inhibition of human M14 cells; outline: as §1
[1] = Growth inhibition of human […] cells; outline: as §2
[2] = Growth inhibition of human Hs 578T cells; outline: as §1
SR = assay: Growth inhibition of human SR cells; outline: as §2
SK-MEL-5 = assay: Growth inhibition of human SK-MEL-5 cells; outline: as §2
SN12C = assay: Growth inhibition of human SN12C cells; outline: as §2
LOX IMVI = assay: Growth inhibition of human LOXIMVI cells; outline: as §1
SK-MEL-28 = assay: Growth inhibition of human SK-MEL-28 cells; outline: as §2
OVCAR-8 = assay: Growth inhibition of human OVCAR8 cells; outline: as §1
HT-29 = assay: Growth inhibition of human HT-29 cells; outline: as §1
COLO 205 = assay: Growth inhibition of human COLO205 cells; outline: as §1
Malme-3M = assay: Growth inhibition of human MALME-3M cells; outline: as §1
CCRF-CEM = assay: Growth inhibition of human CCRF-CEM cells; outline: as §1
HOP-92 = assay: Growth inhibition of human HOP92 cells; outline: as §1
UO-31 = assay: Growth inhibition of human UO31 cells; outline: as §2
MCF7 = assay: Growth inhibition of human MCF7 cells; outline: as §1
NCI-H522 = assay: Growth inhibition of human NCI-H522 cells; outline: as §1
EKVX = assay: Growth inhibition of human EKVX cells; outline: as §1
T47D = assay: Growth inhibition of human T47D cells; outline: as §2
CAKI-1 = assay: Growth inhibition of human Caki1 cells; outline: as §1
SNB-75 = assay: Growth inhibition of human SNB75 cells; outline: as §2
HCT-116 = assay: Growth inhibition of human HCT116 cells; outline: as §1
NCI/ADR-RES = assay: Growth inhibition of human NCI/ADR-RES cells; outline: as §1
NCI-H23 = assay: Growth inhibition of human NCI-H23 cells; outline: as §1
NCI-H226 = assay: Growth inhibition of human NCI-H226 cells; outline: as §1
IGROV-1 = assay: Growth inhibition of human IGROV1 cells; outline: as §1
[3] = read-out: LC50 (the source's name)

## CCc1nc2ccc3c(c2[nH]1)C(=O)c1ccccc1C3=O
OVCAR-5
  GI50: 77.4 µM
  TGI: > 100 µM
OVCAR-5; [3]
  CC50: > 100 µM
SF-295
  GI50: 4.15 µM
  TGI: > 100 µM
SF-295; [3]
  CC50: > 100 µM
SK-OV-3
  GI50: 2590 nM
  TGI: > 100 µM
SK-OV-3; [3]
  CC50: > 100 µM
HCC 2998
  GI50: 18.8 µM
  TGI: > 100 µM
HCC 2998; [3]
  CC50: > 100 µM
MOLT-4
  GI50: 4.22 µM
  TGI: > 100 µM
MOLT-4; [3]
  CC50: > 100 µM
HL-60(TB)
  GI50: 2720 nM
  TGI: 64.1 µM
HL-60(TB); [3]
  CC50: > 100 µM
UACC-257
  GI50: 47.2 µM
  TGI: > 100 µM
UACC-257; [3]
  CC50: > 100 µM
RXF 393
  GI50: 6.95 µM
  TGI: > 100 µM
RXF 393; [3]
  CC50: > 100 µM
SF-539
  GI50: 11.7 µM
  TGI: > 100 µM
SF-539; [3]
  CC50: > 100 µM
TK-10
  GI50: 12.1 µM
  TGI: > 100 µM
TK-10; [3]
  CC50: > 100 µM
M14
  GI50: 7.42 µM
  TGI: > 100 µM
M14; [3]
  CC50: > 100 µM
[1]
  GI50: 4.16 µM
  TGI: > 100 µM
[1]; [3]
  CC50: > 100 µM
[2]
  GI50: > 100 µM
  TGI: > 100 µM
SR
  GI50: 6.71 µM
  TGI: > 100 µM
SR; [3]
  CC50: > 100 µM
SK-MEL-5
  GI50: 12.7 µM
  TGI: 59.1 µM
SK-MEL-5; [3]
  CC50: > 100 µM
SN12C
  GI50: 13.6 µM
  TGI: > 100 µM
SN12C; [3]
  CC50: > 100 µM
LOX IMVI
  GI50: 4.56 µM
  TGI: > 100 µM
LOX IMVI; [3]
  CC50: > 100 µM
SK-MEL-28
  GI50: > 100 µM
  TGI: > 100 µM
SK-MEL-28; [3]
  CC50: > 100 µM
OVCAR-8
  GI50: 23.2 µM
  TGI: > 100 µM
OVCAR-8; [3]
  CC50: > 100 µM
HT-29
  GI50: 16.1 µM
  TGI: > 100 µM
HT-29; [3]
  CC50: > 100 µM
COLO 205
  GI50: 8.95 µM
  TGI: > 100 µM
COLO 205; [3]
  CC50: > 100 µM
Malme-3M
  GI50: 8.55 µM
  TGI: > 100 µM
Malme-3M; [3]
  CC50: > 100 µM
CCRF-CEM
  GI50: 16.5 µM
  TGI: > 100 µM
CCRF-CEM; [3]
  CC50: > 100 µM
HOP-92
  GI50: 9.84 µM
  TGI: 7.58 µM
HOP-92; [3]
  CC50: > 100 µM
UO-31
  GI50: 1330 nM
  TGI: > 100 µM
UO-31; [3]
  CC50: > 100 µM
MCF7
  GI50: 13 µM
  TGI: > 100 µM
MCF7; [3]
  CC50: > 100 µM
NCI-H522
  GI50: 28.3 µM
  TGI: > 100 µM
NCI-H522; [3]
  CC50: > 100 µM
EKVX
  GI50: 4.6 µM
  TGI: > 100 µM
EKVX; [3]
  CC50: > 100 µM
T47D
  GI50: 3.3 µM
  TGI: > 100 µM
CAKI-1
  GI50: 1170 nM
  TGI: > 100 µM
CAKI-1; [3]
  CC50: > 100 µM
SNB-75
  GI50: 62.5 µM
  TGI: > 100 µM
SNB-75; [3]
  CC50: > 100 µM
HCT-116
  GI50: 5.9 µM
  TGI: > 100 µM
HCT-116; [3]
  CC50: > 100 µM
NCI/ADR-RES
  GI50: 18.9 µM
  TGI: > 100 µM
NCI/ADR-RES; [3]
  CC50: > 100 µM
NCI-H23
  GI50: 12.1 µM
  TGI: > 100 µM
NCI-H23; [3]
  CC50: > 100 µM
NCI-H226
  GI50: 2460 nM
  TGI: > 100 µM
NCI-H226; [3]
  CC50: > 100 µM
IGROV-1
  GI50: 1540 nM
  TGI: 14.8 µM
IGROV-1; [3]
  CC50: > 100 µM
